# KCNQ1 block = inhibitors of human KCNQ1 channel, primary screen, cell-based, thallium flux, high-throughput; CHO-K1 KCNQ1, FluxOR thallium flux fluorescence; hits give high values; AID 2642, 2010; actives 1.3% (n = 310,000); B-score at 10 µM;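 active = compounds whose thallium flux B-score, printed positive for inhibition, exceeds three library SD while starting fluorescence stays within three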;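 also: channel opened by potassium depolarization with thallium stimulus after 20 min compound exposure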
# KCNK9 inh = KCNK9 potassium channel inhibitors, primary screen, HEK293 cells, thallium flux; AID 488922, 2010; actives 1.2% (n = 310,000); B-score at 10 µM; FluxOR thallium flux fluorescence; hits give low values;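 active = ratio B-score over 3 SD below the library mean, with starting fluorescence within 5 SD of its mean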;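 also: negative B-score means less thallium flux so channel inhibition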
# Target sequence (Q9NPC2 whole entry, looked up): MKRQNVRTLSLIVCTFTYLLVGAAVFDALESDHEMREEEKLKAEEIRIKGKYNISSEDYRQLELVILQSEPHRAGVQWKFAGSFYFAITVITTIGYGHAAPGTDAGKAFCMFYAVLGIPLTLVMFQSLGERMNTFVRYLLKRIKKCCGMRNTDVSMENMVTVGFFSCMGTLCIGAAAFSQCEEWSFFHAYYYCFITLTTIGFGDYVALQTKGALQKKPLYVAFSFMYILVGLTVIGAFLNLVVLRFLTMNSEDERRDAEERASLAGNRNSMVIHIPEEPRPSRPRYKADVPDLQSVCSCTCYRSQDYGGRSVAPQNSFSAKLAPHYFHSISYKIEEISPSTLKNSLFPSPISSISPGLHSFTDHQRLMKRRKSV
# KCC2 mod = KCC2 cotransporter modulators, thallium flux, primary screen, cell-based, HEK293 KCC2, FluoZin-2 fluorescence, MLSMR | Solute carrier family 12 member 5 (Homo sapiens), Q9H2X9 | KCC2 cells, thallium flux FluoZin-2 fluorescence | B-score of Tl+ flux slope (higher = more flux/activation; lower = inhibition) at 10 µM | actives 2.2% (n = 190,000) | AID 1456, 2008;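 active = thallium flux slope and its plate-corrected score both differing from the plate sample mean at a set confidence after two filtering rounds, in either direction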;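 also: slope of fluorescence scaled to starting intensity during 10 to 20 s after thallium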
# hERG protect = hERG rescue from dofetilide block, primary screen, cell-based, CHO-hERG, FluxOR thallium flux, dofetilide IC70 | AID 1511, 2009 | activation (rescue from dofetilide block), less the hit threshold, % at 10 µM | dofetilide IC70 present | actives 0.51% (n = 310,000);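 active = activation above the mean of controls blocked by dofetilide plus 5 SD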;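 also: thallium influx through hERG after potassium depolarization seen as dye fluorescence rise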
# KCNQ1 act = potentiators or activators of KCNQ1 channel, primary screen, cell-based, thallium flux, high-throughput; B-score at 10 µM; Potassium voltage-gated channel subfamily KQT member 1 (Homo sapiens), P51787; actives 0.35% (n = 310,000); CHO-K1 KCNQ1, thallium flux FluxOR fluorescence; hits give high values;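 active = fluorescence ratio B-score, a plate-corrected score, at least three library SD, with initial intensity B-score within 5 SD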
#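 Doses: Single concentration per compound, DMSO matched to controls | Test system: KCNQ1-transfected CHO-K1 cells | Timing: 90 min dye loading and 20 min compound exposure, both at room temperature | Measured by: Kinetic FluxOR thallium fluorescence, 10-s 1-Hz baseline, 110-s post-stimulus read | Medium: Assay buffer with matched DMSO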
# KCNK3 block = human KCNK3 channel inhibitors, primary screen, CHO cells, FluxOR thallium flux, B-score. Potassium channel subfamily K member 3 (Homo sapiens), O14649. FluxOR fluorescence; hits give low values. B-score at 10 µM. actives 0.84% (n = 340,000). AID 602410, 2012;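 active = B-score under library mean minus 4 SD, starting fluorescence ratio at most library mean plus 5 SD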;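 also: more negative B-score means stronger inhibition of thallium flux through KCNK3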
# Numbers without * were called inactive; i = inactive; . = no result given; ! = a repeat was not active. Rows were chosen to be rich in hits. Some 4.1% of all compounds tested hit in one or more screens of this group.
SMILES,KCNQ1 block,KCNK9 inh,KCC2 mod,hERG protect,KCNQ1 act,KCNK3 block
O=C(NCc1ccoc1)c1ccc(NC(=O)c2ccccc2Cl)cc1,i,i,-0.37,-11.8,i,i
Cc1cc(C(=O)OC(C(=O)Nc2cccc(C(F)(F)F)c2)c2ccccc2)c(C)o1 (centres undefined),9*,i,-0.936,-5.1,i,i
Cc1ccc(NC(=O)c2ccccc2OCC(=O)c2ccccc2)cc1,i,i,-0.0915,-9.0,i,i
CC(C)(C)C(=O)NC(=S)NNC(=O)c1ccc(-c2ccccc2)cc1,i,i,86.6*,6.3*,66*,i
CC(C)C(C)NC(=O)CSc1nc2scc(-c3ccco3)c2c(=O)n1-c1ccccc1 (centres undefined),i,-6.81*,0.123,-4.3,i,i
Cc1ccc(C(=O)NNC(=S)NC(=O)COc2ccccc2)cc1,i,i,94.8*,-8.3,i,i
O=C(Nc1nc(=S)ss1)c1ccc(Cl)cc1Cl,i,i,4.98*,40.9*,15*,i
COc1ccc(OC)c(-c2csc(NC(=O)CSc3ccc([N+](=O)[O-])cc3)n2)c1,7*,i,0.0262,-15.4,i,i
COc1cccc(N(C(=O)Cn2nnc(-c3ccc(C)o3)n2)C(C(=O)NC(C)(C)C)c2cccs2)c1 (centres undefined),i,i,0.603,6.4*,i,i
COC(=O)c1cc2sccc2n1Cc1ccc(C)cc1,i,-7.96*,.,-10.0,i,i
CCC1CCCCN1CCCn1c(=S)[nH]c2ccccc2c1=O (centres undefined),i,i,9.23*,-5.7,i,i
COC(=O)/C=C(\C)NC(=O)c1ccccc1Cl,i,i,.,-11.9,i,i
CCc1ccccc1NC(=O)CN1CCN(C(=O)C2CCN(C(=O)/C=C/c3ccccc3)CC2)CC1,.,.,.,.,.,i
O=C(/C=C/c1cn(-c2ccccc2)nc1-c1cccc(Cl)c1)N1CCN(c2ccccn2)CC1,7*,i,-1.47,-23.4,i,i
COc1ccc(NC(=O)C2CCN(C(=O)C3CC(=O)N(c4ccc(C)cc4)C3)CC2)c(OC)c1 (centres undefined),i,i,.,-7.4,i,i
C=C1C(=O)C=C2CN(C(=O)c3ccccc3)[C@@](Cc3ccc(F)cc3)(C(=O)OC)[C@@H]12,i,i,-1.07,-26.2,17*,i
NC(=O)c1sc(=S)n2c1[nH]c(=O)c1sccc12,i,i,0.137,-5.9,i,i
CC1(C)CC2CC(C)(CN2C(=S)NC(=O)c2ccccc2Cl)C1 (centres undefined),i,i,54.5*,38.9*,27*,i
CCOc1cccc2sc(N(CCN(C)C)C(=O)c3cc4ccccc4cc3OC)nc12,9*,i,.,-10.9,i,i
O=C(Nc1ccc([N+](=O)[O-])cn1)c1cc(-c2cccc(Cl)c2)nc2ccccc12,i,-7.13*,-1.65,-27.5,i,i
Cc1cc(S(=O)(=O)Nc2ccc(C(=O)N3CCN(C(=O)c4ccco4)CC3)cc2)ccc1F,i,i,-0.432,7.5*,i,i
CCN(CC)c1ccc(C(=C2C=CC(=[N+](CC)CC)C=C2)c2ccc(N(CC)CC)cc2)cc1,.,.,.,.,.,-11.6*
NCCSc1c(-c2ccccc2)[nH]c2ccccc12,i,i,-0.185,-13.5,i,i
O=c1cc(-c2c(F)c(F)c(F)c(F)c2F)oc2ccccc12,i,i,-0.757,18.9*,24*,i
COCCn1c(SCC(=O)NCc2ccccc2)nc2ccccc21,i,i,.,-4.9,i,i
SMILES,KCNQ1 block,KCNK9 inh,KCC2 mod,hERG protect,KCNQ1 act,KCNK3 block
CC(=O)c1ccc(NC(=O)c2ccc(CNc3c(N4CCOCC4)c(=O)c3=O)cc2)cc1,i,i,0.432,-12.2,i,i
Cc1ccsc1/C=N/Nc1ncc(Cl)cc1Cl,6*,i,-1.02,-9.0,i,i
Cc1cc(C)nc(NS(=O)(=O)c2ccc(NC(=O)c3ccc4c(c3)OCCO4)cc2)n1,i,i,0.796,-13.1,i,i
O=C(CNC(=O)c1ccco1)Nc1ccc2c(c1)OCCO2,i,i,.,-12.7,i,i
O=C(CSc1nc2ccc([N+](=O)[O-])cc2[nH]1)NC1CCCCCC1,14*,i,-0.897,-12.2,i,i
Cc1cccc(OCc2n[nH]c(=S)n2C2CCCCC2)c1,i,i,-0.0596,-1.5,8*,i
CC(C)Oc1cccc(C(=O)C2CCCN(C(=O)c3cncs3)C2)c1 (centres undefined),i,i,.,-7.0,i,i
Cc1nnc2ccc(-c3ccc(NS(=O)(=O)c4ccccc4[N+](=O)[O-])cc3)nn12,.,.,.,.,.,i
Cc1cc(C(C)(C)C)oc1C(=O)N(CC(=O)NC1CCCC1)c1cccc(C(F)(F)F)c1,i,-7.96*,.,0.0,i,-9.02*
CCC(CC)COC(=O)C1=C(C)NC(=O)NC1c1ccccc1Br (centres undefined),i,i,.,-9.4,i,i
Cc1ccc(S(=O)(=O)N2CCOCC2)cc1NC(=O)COc1cccc(Oc2ccccc2)c1,6*,i,.,-11.9,i,i
COc1ccc(S(=O)(=O)NCCOc2ccccc2)cc1OC,i,i,-0.109,-6.4,i,i
Cc1ccc(C(=O)OC(C)C(=O)Nc2ccc(Cl)cn2)s1 (centres undefined),.,.,.,.,.,i

# Screening data from PubChem.
